The record followed here is ChEMBL document CHEMBL1134536, “Nonpeptidic, monocharged, cell permeable ligands for the p56lck SH2 domain” (J Med Chem, 2001).

As a reminder, the EC50 is the concentration giving half of the maximal effect. A low value points to a more potent agent. What is called inhibition is the percentage by which the read-out fell short of the control. A word on the Kd: it is the equilibrium constant for the complex coming apart. A low value points to a tighter complex.

For one data set, the species on record is Homo sapiens. The experiment in a line: Percent permeated in 3 hours in Caco-2 model. The format is ADME, organism-based. Conditions: caco-2, 3 h. The procedure, abridged:
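Caco-2 monolayers on collagen-coated polycarbonate filters, grown up to 25 days (passages 23–50). Cells equilibrated in HBSS pH 7.4 for 30 min at 37 °C. Drug applied apically at 0.01–0.1 mM final in HBSS at 37 °C, 5% CO2. Basolateral samples taken at intervals; cumulative amount plotted against time. Mannitol used to check monolayer integrity; mass balance >90%; at least triplicates.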
In general terms: Caco-2 cells form a polarised layer with tight junctions and transporters.

Data set [1] is described as follows: Inhibition of IL-2 production in CD4+T cells. Conditions: Homo sapiens, CD4+ T cell. The format is functional, cell-based. The procedure, abridged:
(§1)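 Purified human CD4+ T cells (5 × 10^4/well) in RPMI 1640 with 1% FBS. Compound diluted from DMSO stock, preincubated 1 h at 37 °C. Cells activated with 0.12 ng/well anti-CD3, 100 ng/well anti-CD28 and anti-mouse IgG magnetic beads, then incubated overnight at 37 °C, 5% CO2. Secreted IL-2 in supernatant measured by ELISA.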

A short description of data set [2]: Inhibition of proliferation of CD4+T cells. The conditions noted are these: Homo sapiens, CD4+ T cell. The format is functional, cell-based. The procedure, abridged: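 Human CD4+ T cells, 5 × 10^4/well, preincubated with compound for 1 h at 37 °C. Stimulated with anti-CD3, anti-CD28 and anti-mouse IgG beads. Pulsed 48 h after activation with 0.5 μCi/well [3H]-thymidine, incubated a further 18 h at 37 °C, harvested, and incorporated radioactivity counted.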

For data set [3], the system named is Jurkat. Description: Percent Inhibition of Ca+2 influx in jurkat T cells at 50 uM concentration. The format is functional. Conditions: Homo sapiens. The procedure, abridged: (§2)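 Jurkat cells loaded with 2 μM Fluo-3 AM plus Pluronic F127 for 1 h at room temperature, washed, resuspended in HBSS with 10 mM HEPES pH 7.5. 4 × 10^6 cells per cuvette equilibrated to 37 °C; compound added 80 s before TCR cross-linking with 2 μg mouse anti-human CD3. Cytoplasmic calcium followed by fluorescence over time; EC50 from percent of control fluorescence at six doses.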

In data set [4] the test system is Jurkat. The experiment in a line: Percent inhibition of Ca+2 influx in jurkat T cells at 50 uM concentration. Type of data set: functional. Conditions: Homo sapiens. The gist of the method: as §2
Data set [5] deals with Tyrosine-protein kinase Lck (Homo sapiens, UniProt P06239). Description: Binding affinity for p56lck SH2 domain site.
Sequence of Tyrosine-protein kinase Lck (P06239 whole entry, the tested form may be a part): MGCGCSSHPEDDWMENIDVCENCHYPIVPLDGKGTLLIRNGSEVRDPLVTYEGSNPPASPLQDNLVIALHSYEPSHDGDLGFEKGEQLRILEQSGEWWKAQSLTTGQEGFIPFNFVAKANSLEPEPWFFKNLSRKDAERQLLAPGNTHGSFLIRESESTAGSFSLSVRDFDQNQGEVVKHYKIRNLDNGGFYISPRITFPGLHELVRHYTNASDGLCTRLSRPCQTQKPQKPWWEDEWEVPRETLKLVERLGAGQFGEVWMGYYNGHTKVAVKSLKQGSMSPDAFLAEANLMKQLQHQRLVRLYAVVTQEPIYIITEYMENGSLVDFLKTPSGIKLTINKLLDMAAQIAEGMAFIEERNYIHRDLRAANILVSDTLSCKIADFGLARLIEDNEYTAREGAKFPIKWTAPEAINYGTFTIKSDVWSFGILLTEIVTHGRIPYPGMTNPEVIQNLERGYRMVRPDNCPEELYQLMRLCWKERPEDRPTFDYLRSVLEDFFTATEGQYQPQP
Data set [6] in a line: Inhibition of IL-2 production from CD4+T cells. Type of data set: functional, cell-based. The conditions noted are these: Homo sapiens, CD4+ T cell. The gist of the method:
as §1

The test system of data set [7] is Jurkat. Description: Inhibition of Ca+2 influx in jurkat T cells. Type of data set: functional, cell-based. Conditions: Homo sapiens. The gist of the method: as §2

In the case of `COc1ccc(Cn2ccc(C)c(NC(=O)[C@@H](Cc3ccc(C(C)(C)C(=O)O)cc3)NC(=O)C(C)(C)c3ccc4ccccc4c3)c2=O)cc1`, the Permeated in the data set filed under Homo sapiens stood at 16%. Moreover, the EC50 was 11.3 µM in data set [1] and 16.6 µM in data set [2]. Also, the inhibition at 50 µM in the data set on Jurkat [3] was found to be 57%; in the data set on Jurkat [4] it was 29%.

As for `COc1ccc(Cn2cccc(NC(=O)C(Cc3ccc(CC(=O)O)cc3)NC(=O)Cc3cccc4ccccc34)c2=O)cc1` (centres undefined), the Permeated in the data set filed under Homo sapiens amounted to 1.3%. In data set [5], the Kd was found to be 23 µM.

The compound `COc1ccc(Cn2ccc(C)c(NC(=O)[C@H](Cc3ccc(C(C)(C)C(=O)O)cc3)NC(=O)C(C)(C)c3ccc4ccccc4c3)c2=O)cc1` registered a Permeated in the data set filed under Homo sapiens of 21%. For the same compound, the EC50 in data set [6] was 9.4 µM; in data set [2] it was 8.7 µM; in the data set on Jurkat [7] it was 10.1 µM.

`COc1ccc(CNC(=O)[C@H](CCC(=O)O)NC(=O)[C@H](Cc2ccc(CC(=O)O)cc2)NC(=O)Cc2cccc3ccccc23)cc1`: in the data set filed under Homo sapiens, the Permeated stood at 0.3%. In the data set on Jurkat [7], this compound returned an EC50 of more than 100 µM.

`COc1ccc(Cn2ccc(C)c(NC(=O)C(Cc3ccc(CC(=O)O)cc3)NC(C)=O)c2=O)cc1` (centres undefined) registered a Permeated in the data set listed under Homo sapiens of 0.4%. Besides, the Kd in data set [5] was 7 µM.

In turn, `COc1ccc(Cn2ccc(C)c(NC(=O)C(Cc3ccc(CC(=O)O)cc3)NC(=O)Cc3cccc4ccccc34)c2=O)cc1` (centres undefined) returned a Permeated in the data set filed under Homo sapiens of 0.3%. The compound also gave an EC50 in the data set on Jurkat [7] of more than 100 µM. This compound gave a Kd in data set [5] of 1.3 µM.

For `COc1ccc(Cn2ccc(C)c(NC(=O)C(Cc3ccc(C(C)(C)C(=O)O)cc3)NC(=O)Cc3cccc4ccccc34)c2=O)cc1` (racemic), in the data set filed under Homo sapiens, the Permeated amounted to 0.4%. For the same compound, in the data set with Jurkat [7], it took 51 µM to reach a half-maximal effect (EC50). Moreover, the Kd in data set [5] was 1.2 µM.

In the data set filed under Homo sapiens, `COc1ccc(Cn2ccc(C)c(NC(=O)C(Cc3ccc(C(C)(C)C(=O)O)cc3)NC(=O)Cc3ccc4ccccc4c3)c2=O)cc1` (racemic) registered a Permeated of 0.6%. The same compound yielded an EC50 in the data set with Jurkat [7] of 30.5 µM. For the same compound, binding in data set [5] was put at a Kd of 0.28 µM.
